Data set [1] deals with Prostaglandin G/H synthase 2 (Homo sapiens) (UniProt P35354). Briefly: Inhibition of human COX2 at 10 uM relative to control.
Data set [2] deals with Corticotropin-releasing factor receptor 1 (Homo sapiens) (UniProt P34998). The data set can be described thus: Inhibition of human CRF1 receptor at 10 uM relative to control.
Data set [3] addresses Oxysterols receptor LXR-beta (Homo sapiens) (UniProt P55055). The data set can be described thus: Inhibition of human LXRbeta at 10 uM relative to control.
Data set [4] addresses Alpha-2B adrenergic receptor (Homo sapiens, UniProt P18089). Briefly: Inhibition of human alpha 2B receptor.
The target of data set [5] is Sodium-dependent dopamine transporter (Homo sapiens) (UniProt Q01959). The data set can be described thus: Inhibition of human dopamine transporter at 10 uM relative to control.
The target of data set [6] is Apelin receptor (Homo sapiens) (UniProt P35414). Briefly: Inhibition of human APJ at 10 uM relative to control.
Data set [7] has as its target xanthine oxidase (Xanthine dehydrogenase/oxidase) (Homo sapiens, UniProt P47989). Briefly: Inhibition of xanthine oxidase (unknown origin) at 10 uM relative to control.
The target in data set [8] is 5-hydroxytryptamine receptor 1D (Homo sapiens) (UniProt P28221). The data set can be described thus: Inhibition of 5-HT1D receptor (unknown origin) at 10 uM relative to control.
A short description of data set [9]: Inhibition of SETD7 H252W mutant (unknown origin) using biotinylated H3 (1-25) peptide as substrate incubated for 1 hrs in presence of 3H-SAM by radioactivity based assay. Details: species or system Homo sapiens. In short, it runs like this:
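Scintillation proximity assay on recombinant E. coli-expressed human SETD7(1–366) mutant forms. Read-out was incorporation of the ³H-methyl group from ³H-SAM into histone H3(1–25) peptide, with 2 µM SAM, 2 µM H3(1–25) and 2 nM enzyme. IC50 is given as the mean ± SD of triplicate runs.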

The target in data set [10] is B2 bradykinin receptor (Homo sapiens) (UniProt P30411). Briefly: Inhibition of human B2 receptor at 10 uM relative to control.
For data set [11], the target named is Alpha-2B adrenergic receptor (Homo sapiens) (UniProt P18089). The data set can be described thus: Inhibition of human alpha 2B receptor at 10 uM relative to control.
In data set [12] the target is Somatostatin receptor type 4 (Homo sapiens) (UniProt P31391). Briefly: Inhibition of human sst4 at 10 uM relative to control.
The target of data set [13] is Tyrosine-protein kinase ABL1 (Homo sapiens) (UniProt P00519). Briefly: Inhibition of human Abl kinase at 10 uM relative to control.
The test system of the next data set is HFF. Briefly: Cytotoxicity against HFF cells assessed as reduction in cell viability at <50 uM by alamar blue assay. Format: toxicity, cell-based. To be noted: human. For orientation: Alamar Blue is a resazurin reagent that responds to reducing activity.
The target in data set [14] is Endothelin-1 receptor (Homo sapiens) (UniProt P25101). Briefly: Inhibition of human ETA receptor at 10 uM relative to control.
The species entered for the next data set is Homo sapiens. The data set can be described thus: Inhibition of PDE6 (unknown origin) at 10 uM relative to control.
In data set [15] the target is 5-hydroxytryptamine receptor 4 (Homo sapiens) (UniProt Q13639). The data set can be described thus: Inhibition of human 5-HT4e receptor at 10 uM relative to control.
For data set [16], the target named is 5-hydroxytryptamine receptor 6 (Homo sapiens) (UniProt P50406). Briefly: Inhibition of human 5-HT6 receptor at 10 uM relative to control.
Data set [17] deals with Beta-2 adrenergic receptor (Homo sapiens) (UniProt P07550). Briefly: Inhibition of human beta 2 receptor at 10 uM relative to control.
The target in data set [18] is 5-hydroxytryptamine receptor 1B (Homo sapiens) (UniProt P28222). The data set can be described thus: Inhibition of 5-HT1B receptor (unknown origin) at 10 uM relative to control.
Data set [19] addresses T1, Histone-lysine N-methyltransferase SETD7 (Homo sapiens, UniProt Q8WTS6).
T1 sequence (Q8WTS6 whole entry): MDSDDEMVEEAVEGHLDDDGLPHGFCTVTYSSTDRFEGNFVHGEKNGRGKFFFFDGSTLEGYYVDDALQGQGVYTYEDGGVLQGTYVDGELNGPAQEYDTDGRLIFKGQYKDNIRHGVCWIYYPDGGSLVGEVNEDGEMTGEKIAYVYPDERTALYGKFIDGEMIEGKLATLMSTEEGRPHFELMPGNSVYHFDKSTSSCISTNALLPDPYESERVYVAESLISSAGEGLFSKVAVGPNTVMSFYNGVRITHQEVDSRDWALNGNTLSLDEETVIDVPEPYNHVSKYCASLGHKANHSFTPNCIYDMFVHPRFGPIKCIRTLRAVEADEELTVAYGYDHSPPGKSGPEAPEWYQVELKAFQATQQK
The data set can be described thus: Inhibition of full length human SETD7 (1 to 366 residues) expressed in Escherichia coli BL21 (DE3) V2R-pRARE assessed as apparent inhibition constant using biotinylated H3 (1-25) peptide as substrate incubated for 1 hrs in presence of 3H-SAM by morrison equation. The following applies: read-out: Ki(app).

The target in data set [20] is Human immunodeficiency virus type 1 protease (Human immunodeficiency virus 1) (UniProt Q72874). The data set can be described thus: Inhibition of HIV-1 protease at 10 uM relative to control.

Each structure is given as a SMILES string.

Consider 1 molecule from ChEMBL document CHEMBL5705898 (Proc Natl Acad Sci U S A, 2014).

Chain of Oxysterols receptor LXR-beta (Homo sapiens) (P55055 whole entry): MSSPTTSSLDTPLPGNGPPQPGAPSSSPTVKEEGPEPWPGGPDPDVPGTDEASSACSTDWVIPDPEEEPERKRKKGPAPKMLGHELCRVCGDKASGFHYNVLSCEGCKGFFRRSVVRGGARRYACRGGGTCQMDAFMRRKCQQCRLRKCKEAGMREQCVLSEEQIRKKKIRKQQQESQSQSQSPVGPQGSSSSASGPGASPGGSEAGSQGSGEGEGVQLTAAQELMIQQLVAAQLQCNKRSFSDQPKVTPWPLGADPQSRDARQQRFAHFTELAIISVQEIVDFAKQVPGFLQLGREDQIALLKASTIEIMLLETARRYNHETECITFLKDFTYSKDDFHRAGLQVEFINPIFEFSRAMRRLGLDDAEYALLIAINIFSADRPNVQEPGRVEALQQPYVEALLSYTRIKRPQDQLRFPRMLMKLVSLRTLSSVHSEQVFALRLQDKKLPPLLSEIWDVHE
Chain of B2 bradykinin receptor (Homo sapiens) (P30411 whole entry): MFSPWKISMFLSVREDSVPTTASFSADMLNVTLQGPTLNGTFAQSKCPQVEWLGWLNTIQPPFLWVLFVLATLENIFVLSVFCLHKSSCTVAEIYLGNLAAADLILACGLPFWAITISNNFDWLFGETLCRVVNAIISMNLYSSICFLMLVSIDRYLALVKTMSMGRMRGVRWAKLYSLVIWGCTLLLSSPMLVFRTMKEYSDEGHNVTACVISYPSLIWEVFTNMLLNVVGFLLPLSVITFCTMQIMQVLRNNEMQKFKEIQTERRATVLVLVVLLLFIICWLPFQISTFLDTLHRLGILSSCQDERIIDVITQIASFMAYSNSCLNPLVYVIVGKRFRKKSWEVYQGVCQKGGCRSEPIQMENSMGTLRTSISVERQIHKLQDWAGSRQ
Chain of Alpha-2B adrenergic receptor (Homo sapiens) (P18089 whole entry): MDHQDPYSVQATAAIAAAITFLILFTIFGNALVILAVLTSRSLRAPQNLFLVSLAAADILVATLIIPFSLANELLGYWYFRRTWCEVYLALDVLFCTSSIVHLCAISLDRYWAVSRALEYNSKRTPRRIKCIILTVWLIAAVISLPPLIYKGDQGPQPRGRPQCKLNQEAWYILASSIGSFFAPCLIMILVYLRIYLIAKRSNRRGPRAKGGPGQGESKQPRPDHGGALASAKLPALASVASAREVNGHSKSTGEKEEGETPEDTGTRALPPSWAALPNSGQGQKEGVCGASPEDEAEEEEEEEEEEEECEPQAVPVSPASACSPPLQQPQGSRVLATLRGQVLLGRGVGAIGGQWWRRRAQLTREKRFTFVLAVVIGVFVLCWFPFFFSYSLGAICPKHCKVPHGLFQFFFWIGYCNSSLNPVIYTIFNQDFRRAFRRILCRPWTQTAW
Chain of Alpha-2B adrenergic receptor (P18089 whole entry): as above
Chain of Prostaglandin G/H synthase 2 (Homo sapiens) (P35354 whole entry): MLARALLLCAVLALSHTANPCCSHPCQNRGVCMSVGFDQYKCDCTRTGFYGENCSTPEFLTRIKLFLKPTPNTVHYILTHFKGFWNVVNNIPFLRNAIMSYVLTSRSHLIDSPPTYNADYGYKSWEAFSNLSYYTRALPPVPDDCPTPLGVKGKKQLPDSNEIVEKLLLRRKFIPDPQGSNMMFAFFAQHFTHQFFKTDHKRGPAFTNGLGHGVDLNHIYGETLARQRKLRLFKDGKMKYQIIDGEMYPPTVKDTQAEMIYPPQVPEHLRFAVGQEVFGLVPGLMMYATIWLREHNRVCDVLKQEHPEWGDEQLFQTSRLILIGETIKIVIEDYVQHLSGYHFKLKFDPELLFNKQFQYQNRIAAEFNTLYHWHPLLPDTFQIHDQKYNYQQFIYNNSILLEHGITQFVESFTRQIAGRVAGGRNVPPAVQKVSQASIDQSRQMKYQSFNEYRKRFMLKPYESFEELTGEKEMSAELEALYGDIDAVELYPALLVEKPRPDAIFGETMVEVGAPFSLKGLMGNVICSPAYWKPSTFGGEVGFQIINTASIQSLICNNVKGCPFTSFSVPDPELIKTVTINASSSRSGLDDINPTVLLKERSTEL
Chain of xanthine oxidase (Xanthine dehydrogenase/oxidase) (P47989 whole entry): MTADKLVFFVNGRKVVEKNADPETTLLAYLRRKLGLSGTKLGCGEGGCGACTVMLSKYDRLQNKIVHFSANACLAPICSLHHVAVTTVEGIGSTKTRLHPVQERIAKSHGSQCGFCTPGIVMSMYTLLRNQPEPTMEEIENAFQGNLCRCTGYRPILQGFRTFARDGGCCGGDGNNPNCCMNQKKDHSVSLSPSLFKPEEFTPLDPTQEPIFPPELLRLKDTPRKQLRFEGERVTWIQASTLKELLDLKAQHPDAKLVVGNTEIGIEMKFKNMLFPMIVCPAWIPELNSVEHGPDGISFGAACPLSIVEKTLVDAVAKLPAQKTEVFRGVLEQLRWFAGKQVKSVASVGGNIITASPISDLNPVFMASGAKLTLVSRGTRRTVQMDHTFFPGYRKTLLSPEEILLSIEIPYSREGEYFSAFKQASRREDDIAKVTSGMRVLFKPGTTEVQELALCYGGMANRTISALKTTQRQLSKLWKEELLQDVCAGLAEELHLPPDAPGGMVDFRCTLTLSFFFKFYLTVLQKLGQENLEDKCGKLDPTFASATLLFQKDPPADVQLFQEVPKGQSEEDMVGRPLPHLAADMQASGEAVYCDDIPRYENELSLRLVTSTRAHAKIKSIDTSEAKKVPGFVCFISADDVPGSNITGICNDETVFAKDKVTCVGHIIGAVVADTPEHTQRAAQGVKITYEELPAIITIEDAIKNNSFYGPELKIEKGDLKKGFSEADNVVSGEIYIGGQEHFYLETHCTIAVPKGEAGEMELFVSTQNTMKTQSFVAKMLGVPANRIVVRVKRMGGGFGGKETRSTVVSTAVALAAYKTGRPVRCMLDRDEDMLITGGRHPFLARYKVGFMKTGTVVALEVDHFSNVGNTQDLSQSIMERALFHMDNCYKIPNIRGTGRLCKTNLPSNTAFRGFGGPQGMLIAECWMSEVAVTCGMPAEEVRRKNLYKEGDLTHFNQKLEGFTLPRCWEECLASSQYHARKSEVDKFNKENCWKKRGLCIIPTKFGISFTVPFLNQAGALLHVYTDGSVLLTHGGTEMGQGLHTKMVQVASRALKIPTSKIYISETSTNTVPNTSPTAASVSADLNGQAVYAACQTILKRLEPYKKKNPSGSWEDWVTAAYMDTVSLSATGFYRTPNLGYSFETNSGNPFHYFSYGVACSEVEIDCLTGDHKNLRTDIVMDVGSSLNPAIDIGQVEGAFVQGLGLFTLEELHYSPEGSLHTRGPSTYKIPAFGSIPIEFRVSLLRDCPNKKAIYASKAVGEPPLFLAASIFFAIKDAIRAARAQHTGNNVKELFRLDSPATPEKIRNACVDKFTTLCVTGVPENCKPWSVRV
Chain of Beta-2 adrenergic receptor (Homo sapiens) (P07550 whole entry, looked up): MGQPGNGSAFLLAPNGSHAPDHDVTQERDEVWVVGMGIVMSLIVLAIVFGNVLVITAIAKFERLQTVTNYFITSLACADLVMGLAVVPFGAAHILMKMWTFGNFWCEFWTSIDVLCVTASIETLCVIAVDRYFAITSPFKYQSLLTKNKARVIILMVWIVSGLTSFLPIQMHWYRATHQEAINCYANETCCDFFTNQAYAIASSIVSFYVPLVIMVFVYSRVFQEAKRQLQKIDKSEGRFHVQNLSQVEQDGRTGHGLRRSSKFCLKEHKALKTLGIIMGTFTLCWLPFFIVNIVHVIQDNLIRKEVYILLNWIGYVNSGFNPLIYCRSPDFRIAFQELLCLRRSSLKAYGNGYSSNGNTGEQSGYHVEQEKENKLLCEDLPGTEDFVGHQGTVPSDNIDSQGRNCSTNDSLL
Chain of Apelin receptor (Homo sapiens) (P35414 whole entry): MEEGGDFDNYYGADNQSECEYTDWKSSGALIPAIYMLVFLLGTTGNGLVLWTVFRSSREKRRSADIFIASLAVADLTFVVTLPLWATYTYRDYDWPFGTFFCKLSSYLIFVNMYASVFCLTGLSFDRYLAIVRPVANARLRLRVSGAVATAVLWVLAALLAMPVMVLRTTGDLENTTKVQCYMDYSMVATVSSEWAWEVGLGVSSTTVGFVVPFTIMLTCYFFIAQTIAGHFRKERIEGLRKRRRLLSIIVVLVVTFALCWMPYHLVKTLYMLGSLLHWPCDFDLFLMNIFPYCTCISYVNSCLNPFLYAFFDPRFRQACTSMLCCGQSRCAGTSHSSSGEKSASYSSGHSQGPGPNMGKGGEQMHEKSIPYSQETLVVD
Chain of 5-hydroxytryptamine receptor 6 (Homo sapiens) (P50406 whole entry): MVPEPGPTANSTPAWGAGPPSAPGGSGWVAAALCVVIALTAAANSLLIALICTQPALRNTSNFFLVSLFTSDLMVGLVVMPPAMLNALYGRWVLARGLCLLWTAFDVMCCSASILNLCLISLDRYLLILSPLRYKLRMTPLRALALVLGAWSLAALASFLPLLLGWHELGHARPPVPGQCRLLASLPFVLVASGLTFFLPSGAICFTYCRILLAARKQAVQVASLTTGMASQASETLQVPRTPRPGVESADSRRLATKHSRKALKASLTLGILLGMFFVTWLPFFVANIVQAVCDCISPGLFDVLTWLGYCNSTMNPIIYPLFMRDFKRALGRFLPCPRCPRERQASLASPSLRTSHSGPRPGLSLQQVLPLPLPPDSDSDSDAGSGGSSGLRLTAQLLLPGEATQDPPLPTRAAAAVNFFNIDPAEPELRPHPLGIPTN
Chain of Somatostatin receptor type 4 (Homo sapiens) (P31391 whole entry): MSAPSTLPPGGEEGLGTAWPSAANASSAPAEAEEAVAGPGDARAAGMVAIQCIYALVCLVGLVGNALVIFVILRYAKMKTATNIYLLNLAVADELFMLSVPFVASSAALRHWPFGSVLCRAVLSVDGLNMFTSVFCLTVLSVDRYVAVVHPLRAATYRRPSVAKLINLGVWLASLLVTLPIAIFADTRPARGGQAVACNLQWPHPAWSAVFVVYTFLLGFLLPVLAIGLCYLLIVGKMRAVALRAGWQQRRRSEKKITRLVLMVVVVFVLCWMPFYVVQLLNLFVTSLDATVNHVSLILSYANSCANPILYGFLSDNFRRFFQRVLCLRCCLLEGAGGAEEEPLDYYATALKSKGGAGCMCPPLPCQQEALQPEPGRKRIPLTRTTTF

As to `O=C([C@@H](Cc1cccc(C(F)(F)F)c1)NS(=O)(=O)c1cc(F)c2c(c1)CCNC2)N1CCCC1`, the inhibition (usually the drop in the measured response relative to a control, in per cent) in data set [1] was -8%; in data set [2], -7%; in data set [3], 5%; in data set [5], 2%; in data set [6] it was -5%; in data set [8], 10%. The inhibition in [10] is 0%; in [11], 79%; in data set [12], 27%; in data set [13], 15%; in data set [14] it was 10%; in the data set listed under Homo sapiens it was 11%. Further, the inhibition in [15] was -4%; in [16], -8%; in data set [17], -4%; in data set [18], 7%; in data set [20], -4%. For the same molecule, the 50% inhibitory concentration (IC50) (commonly the point on the concentration scale where inhibition reaches its midpoint) was found to be 1.3 µM in [4] and 2.63 µM in data set [9]. Moreover, the inhibition at 10 µM in data set [7] is 4%. In addition, the Activity result in the data set on HFF is on record as “Non-Toxic”. Further, the Ki in [19] was determined as 0.00033 µM.
